Assay results published in ChEMBL document CHEMBL1944597, “Synthesis and evaluation of non-basic inhibitors of urokinase-type plasminogen activator (uPA)” (Bioorg Med Chem, 2012).

Key:
[1] = biological target: T1, Urokinase-type plasminogen activator (Homo sapiens, UniProt P00749); assay: Inhibition of human uPA using pyroGlu-Gly-Arg-p-NA.HCl as substrate preincubated for 15 mins prior substrate addition measured for 10 mins by spectrophotometry
[2] = biological target: Tissue-type plasminogen activator (Homo sapiens, UniProt P00750); assay: Inhibition of recombinant tPA using H-D-Ile-Pro-Arg-pNA.2HCl as substrate preincubated for 15 mins prior substrate addition measured for 10 mins by spectrophotometry
Sequence of Tissue-type plasminogen activator (P00750 whole entry): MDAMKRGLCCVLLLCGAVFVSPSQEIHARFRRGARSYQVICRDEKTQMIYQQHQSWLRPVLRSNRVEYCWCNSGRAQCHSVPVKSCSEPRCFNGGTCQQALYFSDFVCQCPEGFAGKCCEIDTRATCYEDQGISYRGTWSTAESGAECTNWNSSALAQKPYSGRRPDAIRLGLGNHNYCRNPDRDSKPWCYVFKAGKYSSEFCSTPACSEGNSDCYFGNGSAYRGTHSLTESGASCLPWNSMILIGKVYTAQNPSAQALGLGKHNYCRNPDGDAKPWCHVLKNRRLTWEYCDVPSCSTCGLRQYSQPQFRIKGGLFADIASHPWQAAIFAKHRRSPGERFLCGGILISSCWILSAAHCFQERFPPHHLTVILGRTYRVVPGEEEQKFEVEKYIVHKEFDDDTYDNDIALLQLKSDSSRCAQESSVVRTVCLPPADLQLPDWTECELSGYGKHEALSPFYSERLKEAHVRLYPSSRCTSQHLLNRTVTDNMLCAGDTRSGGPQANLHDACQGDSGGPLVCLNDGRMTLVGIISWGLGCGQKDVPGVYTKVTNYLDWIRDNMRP
Procedure, shortened: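 Recombinant tPA, about 5 mU, in Tris buffer pH 8.3, with inhibitor at 0–250 µM final from DMSO stocks, preincubated 15 min at 37 °C. […] Initial rate came from 405 nm absorbance (0–0.25 AU, 10 min) at 37 °C, measured in duplicate. IC50 was the inhibitor level reducing activity to 50%.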

Prothrombin = Prothrombin (Homo sapiens, UniProt P00734); assay: Inhibition of human plasma thrombin using pyroGlu-Pro-Arg-p-NA.HCl as substrate preincubated for 15 mins prior substrate addition measured for 10 mins by spectrophotometry
Procedure, shortened: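 Human plasma thrombin (about 5 mU) in Tris pH 8.3 was given a 15-min 37 °C preincubation with inhibitor at 0–250 µM final, from DMSO stocks. […] Absorbance at 405 nm gave the initial rate over 0–0.25 AU in 10 min, at 37 °C, in duplicate. IC50 was taken as 50% activity loss.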

Plasminogen = Plasminogen (Homo sapiens, UniProt P00747); assay: Inhibition of human plasma plasmin using pyroGlu-Pro-Arg-p-NA.HCl as substrate preincubated for 15 mins prior substrate addition measured for 10 mins by spectrophotometry
Sequence of Plasminogen (P00747 97-580 limits assumed): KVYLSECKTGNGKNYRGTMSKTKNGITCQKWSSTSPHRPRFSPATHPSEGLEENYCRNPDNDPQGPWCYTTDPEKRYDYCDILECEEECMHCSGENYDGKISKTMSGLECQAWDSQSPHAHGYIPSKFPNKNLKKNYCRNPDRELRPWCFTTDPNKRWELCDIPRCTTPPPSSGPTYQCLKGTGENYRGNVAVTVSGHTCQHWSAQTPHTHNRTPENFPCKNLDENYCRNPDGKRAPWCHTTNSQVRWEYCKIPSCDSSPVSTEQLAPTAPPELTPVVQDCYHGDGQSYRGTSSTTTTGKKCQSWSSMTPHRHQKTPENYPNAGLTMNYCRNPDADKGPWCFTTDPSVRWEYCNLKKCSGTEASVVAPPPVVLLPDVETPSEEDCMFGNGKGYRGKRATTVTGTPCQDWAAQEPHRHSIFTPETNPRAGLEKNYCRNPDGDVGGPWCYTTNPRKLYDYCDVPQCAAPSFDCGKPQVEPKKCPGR
Sequence of Plasminogen (P00747 581-810 limits assumed): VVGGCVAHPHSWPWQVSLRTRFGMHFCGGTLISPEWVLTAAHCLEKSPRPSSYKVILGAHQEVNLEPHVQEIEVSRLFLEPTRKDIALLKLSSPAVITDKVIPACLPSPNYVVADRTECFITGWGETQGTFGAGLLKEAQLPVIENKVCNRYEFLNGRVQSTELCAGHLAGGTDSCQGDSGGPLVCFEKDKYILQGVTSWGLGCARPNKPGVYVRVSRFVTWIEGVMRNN
Procedure, shortened: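 Plasmin from human plasma, about 5 mU, in Tris buffer pH 7.4, preincubated 15 min at 37 °C with inhibitor (0–250 µM final, DMSO stocks). […] Initial rate was read at 405 nm (0–0.25 AU within 10 min) at 37 °C. Assays ran in duplicate, and IC50 was the concentration halving activity.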

[3] = biological target: T1, Urokinase-type plasminogen activator; assay: Competitive inhibition of human uPA using pyroGlu-Gly-Arg-p-NA.HCl as substrate preincubated for 15 mins prior substrate addition measured for 10 mins by spectrophotometry
Procedure, shortened: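 Human uPA (about 1 mU) in 50 mM Tris pH 8.8 at 37 °C. […] Initial rate taken over 0–0.25 absorbance units in 10 min. Duplicates; IC50 is the concentration giving 50% activity.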

[4] = biological target: T1, Urokinase-type plasminogen activator; assay: Non-competitive inhibition of human uPA using pyroGlu-Gly-Arg-p-NA.HCl as substrate preincubated for 15 mins prior substrate addition measured for 10 mins by spectrophotometry

| IC50 [1] | SMILES | other results |
| --- | --- | --- |
| 6.9 µM | COc1ccc2cc(S(=O)(=O)Nc3ccc(-c4cccc([N+](=O)[O-])c4)cc3)ccc2c1 | – |
| 9 µM | COC(=O)c1cccc(-c2ccc(NC(=O)c3ccc4cc(C#N)ccc4c3)cc2)c1 | – |
| – | C[C@H](NC(=O)[C@@H](CO)NS(=O)(=O)Cc1ccccc1)C(=O)NCc1ccc(C(=N)N)cc1 | Ki [2]: 7.4 µM; Ki (Prothrombin): 0.1 µM |
| 20 µM | COc1cccc(-c2ccc(NC(=O)c3ccc4cc(C#N)ccc4c3)cc2)c1 | – |
| 6.4 µM | COc1ccc(-c2ccc(NC(=O)c3ccc4cc(C(N)=O)ccc4c3)cc2OC)cc1 | IC50 [2]: 9.7 µM |
| 19 µM | COc1cccc(-c2ccc(NS(=O)(=O)c3ccc4cc(OC)ccc4c3)cc2)c1 | – |
| 4.1 µM | COc1ccc2cc(S(=O)(=O)Nc3ccc(-c4cccc(C(F)(F)F)c4)cc3)ccc2c1 | IC50 [2]: 13 µM |
| > 250 µM | N#Cc1ccc2cc(C(=O)Nc3ccc(-c4cccc(C(=O)O)c4)cc3)ccc2c1 | – |
| > 62 µM | COc1ccc2cc(S(=O)(=O)Nc3ccc(-c4cccc(Cl)c4)cc3)ccc2c1 | – |
| > 62 µM | COc1ccc2cc(S(=O)(=O)Nc3ccc(-c4cccc(F)c4)cc3)ccc2c1 | – |
| 4 µM | COC(=O)c1cccc(-c2ccc(NC(=O)c3ccc4cc(OC)ccc4c3)cc2)c1 | IC50 (Plasminogen): 4 µM; IC50 [2]: 8.4 µM; IC50 (Prothrombin): > 62 µM |
| > 31 µM | COc1ccc(-c2ccc(NC(=O)c3ccc4cc(OC)ccc4c3)cc2OC)cc1 | – |
| 0.2 µM | N=C(N)c1ccc(/C=C2/N=C(c3ccccc3)OC2=O)cc1 | IC50 (Plasminogen): > 100 µM; IC50 [2]: > 100 µM; IC50 (Prothrombin): > 100 µM |
| 13 µM | N=C(N)c1ccc2cc(C(=O)Nc3ccccc3)ccc2c1 | IC50 (Plasminogen): 22 µM; IC50 [2]: 125 µM; IC50 (Prothrombin): 56 µM; Ki [3]: 1.9 µM |
| 2.6 µM | COc1ccc2cc(C(=O)Nc3ccc(-c4cccc([N+](=O)[O-])c4)cc3)ccc2c1 | IC50 (Plasminogen): 31 µM; IC50 [2]: 8.6 µM; IC50 (Prothrombin): > 62 µM |
| 2.6 µM | COc1cc(NC(=O)c2ccc3cc(C(=N)N)ccc3c2)cc(OC)c1 | IC50 (Plasminogen): 13 µM; IC50 [2]: > 62 µM; IC50 (Prothrombin): > 62 µM |
| 9.8 µM | COC(=O)c1ccc(-c2ccc(NS(=O)(=O)c3ccc4ccccc4c3)cc2)cc1 | – |
| 16 µM | COC(=O)c1cccc(-c2ccc(NS(=O)(=O)c3ccc4ccccc4c3)cc2)c1 | – |
| 8 µM | COc1ccc2cc(S(=O)(=O)Nc3ccc(-c4ccc(OC)c(OC)c4)cc3)ccc2c1 | – |
| 8.1 µM | NC(=O)c1ccc2cc(C(=O)Nc3ccc(-c4cccc(Cl)c4)cc3)ccc2c1 | – |
| 16 µM | COC(=O)c1ccc(-c2ccc(NS(=O)(=O)c3ccc4cc(OC)ccc4c3)cc2)cc1 | – |
| – | COc1ccc2cc(C(=O)Nc3ccc(-c4cccc(C(F)(F)F)c4)cc3)ccc2c1 | IC50 (Plasminogen): 6.5 µM; IC50 [2]: 5.3 µM; IC50 (Prothrombin): > 62 µM; IC50 [4]: 2.1 µM |
| 31 µM | COc1cccc(-c2ccc(NS(=O)(=O)c3ccc4ccccc4c3)cc2)c1 | – |
| 14 µM | COC(=O)c1cccc(-c2ccc(NC(=O)c3ccc4cc(C(=O)OC)ccc4c3)cc2)c1 | – |
| 45 µM | NCc1ccc(NC(=O)c2ccc3cc(C(N)=O)ccc3c2)cc1 | – |
| > 62 µM | O=C(O)c1ccc2cc(C(=O)Nc3ccccc3)ccc2c1 | – |
| 2.9 µM | COc1cccc(-c2ccc(NC(=O)c3ccc4cc(C(N)=O)ccc4c3)cc2)c1 | IC50 (Plasminogen): 12 µM; IC50 [2]: 5.7 µM; IC50 (Prothrombin): > 62 µM |

| IC50 [1] | SMILES | other results |
| --- | --- | --- |
| > 62 µM | COc1ccc2cc(C(=O)Nc3ccccc3)ccc2c1 | – |
| 7 µM | COC(=O)c1cccc(-c2ccc(NC(=O)c3ccc4cc(Cl)ccc4c3)cc2)c1 | – |
| > 62 µM | COC(=O)c1ccc2cc(C(=O)Nc3ccccc3)ccc2c1 | – |
| 8 µM | COc1ccc(-c2ccc(NS(=O)(=O)c3ccc4cc(OC)ccc4c3)cc2OC)cc1 | – |
| 11 µM | COC(=O)c1cccc(-c2ccc(NC(=O)c3ccc4cc(Br)ccc4c3)cc2)c1 | – |
| 4 µM | COc1cccc(-c2ccc(NC(=O)c3ccc4cc(OC)ccc4c3)cc2)c1 | IC50 (Plasminogen): 20 µM; IC50 [2]: 21 µM; IC50 (Prothrombin): > 62 µM |
| 31 µM | COc1ccc2cc(S(=O)(=O)Nc3ccc(-c4ccccc4)cc3)ccc2c1 | – |
| > 62 µM | O=C(Nc1ccccc1)c1ccc2cc(Br)ccc2c1 | – |
| – | NC(=O)c1ccc2cc(C(=O)Nc3ccccc3)ccc2c1 | IC50 [4]: 15 µM |
| 9.8 µM | COc1cccc(-c2ccc(NC(=O)c3ccc4ccccc4c3)cc2)c1 | – |
| – | COC(=O)c1cccc(-c2ccc(NS(=O)(=O)c3ccc4cc(OC)ccc4c3)cc2)c1 | IC50 (Plasminogen): > 62 µM; IC50 [2]: 26 µM; IC50 (Prothrombin): > 62 µM; IC50 [4]: 2.8 µM |
| – | [H]/N=C(\N)c1ccc2cc(C(=O)Nc3ccc(CN)cc3)ccc2c1 | IC50 (Plasminogen): > 62 µM; IC50 [2]: > 62 µM; IC50 (Prothrombin): > 62 µM |
| – | CCOC(=O)N1CCN(C(=O)[C@H](Cc2cccc(C(=N)N)c2)NS(=O)(=O)c2c(C(C)C)cc(C(C)C)cc2C(C)C)CC1 | Ki [2]: 4.9 µM |
| 16 µM | COC(=O)c1cccc(-c2ccc(NC(=O)c3ccc4ccccc4c3)cc2)c1 | – |
| 31 µM | COc1ccc2cc(C(=O)Nc3ccc(-c4ccc(OC)c(OC)c4)cc3)ccc2c1 | – |
| > 62 µM | Nc1ccc2cc(C(=O)Nc3ccccc3)ccc2c1 | – |
| 3.6 µM | COC(=O)c1cccc(-c2ccc(NC(=O)c3ccc4cc(C(N)=O)ccc4c3)cc2)c1 | IC50 (Plasminogen): > 125 µM; IC50 [2]: 11 µM; IC50 (Prothrombin): > 125 µM |
| 30 µM | COc1cc(NC(=O)c2ccc3cc(C(N)=O)ccc3c2)cc(OC)c1 | – |
| – | NC(=O)c1ccc2cc(C(=O)Nc3ccc(-c4cccc(C(F)(F)F)c4)cc3)ccc2c1 | IC50 (Plasminogen): 6.3 µM; IC50 [2]: 3.4 µM; IC50 (Prothrombin): > 62 µM; IC50 [4]: 2.4 µM |
| > 62 µM | N#Cc1ccc2cc(C(=O)Nc3ccccc3)ccc2c1 | – |
| > 62 µM | O=C(Nc1ccccc1)c1ccc2ccccc2c1 | – |
| > 62 µM | COc1ccc2cc(S(=O)(=O)Nc3ccc(-c4cccc(C(N)=O)c4)cc3)ccc2c1 | – |
| 12 µM | COc1ccc(-c2ccc(NC(=O)c3ccc4cc(OC)ccc4c3)cc2)cc1 | – |
| 23 µM | COc1ccc(-c2ccc(NS(=O)(=O)c3ccc4cc(OC)ccc4c3)cc2)cc1 | – |
| 31 µM | COC(=O)c1cccc(-c2ccc(NC(=O)c3ccc4cc(N)ccc4c3)cc2)c1 | – |
| 62 µM | COc1ccc2cc(S(=O)(=O)Nc3ccc(-c4cccc(N)c4)cc3)ccc2c1 | – |
